Bioassay records (PubChem)
This is a sample that favours compounds with a hit; in the whole collection about 1.7% have one here.
EBNA-1 inhibitor – blocks EBNA-1 binding to DNA; EBNA-1 DNA binding, fluorescence polarization; inhibition, % at 14.8 µM; 300,000 tested, 0.34% active; AID 1950; in the data active means inhibition above about 28%
HCV NS3 hel inh – HCV NS3 helicase inhibition; inhibition, % at 10.9 µM; NS3 helicase DNA unwinding, Cy5 molecular beacon fluorescence; AID 1800; 290,000 tested, 0.56% active;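 active means inhibition above the mean of all tested compounds plus 3 SD, set per campaign, cut at about 35% in these data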;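 further: 0% = DMSO wells and 100% = thioflavine S control wells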
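Assay system – hepatitis C virus NS3 helicase domain fragment enzyme · Buffer or medium – MOPS pH 6.5, MgCl2, DTT, Tween20, BSA · Reagent – Cy5/quencher beacon DNA duplex and ATP to start · Compound – single 10.9 µM dose · Timing – 1 h at 25 °C · Technique – Cy5 beacon fluorescence read at start and 1 h · Measure – % inhibition of unwinding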
MEX-5 binding – C. elegans MEX-5 TCR-2 RNA binding activity; MEX-5/FITC-TCR2 RNA binding, fluorescence polarization; active compounds read low; 300,000 tested, 0.38% active; AID 1832; Q9XUB2; activity score (negative = inhibition of binding), % at 10 µM;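 active means inhibition past about -25% in most replicates, and total fluorescence under double the plate's negative control median, limit read from the data; inconclusive means replicates evenly split on the limit, or fluorescence at least double controls; inactive means too little inhibition in most replicates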;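 further: 0% = DMSO and -100% = 5 µM competing unlabeled TCR2 RNA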
EBV gp42 inh – inhibitors of Epstein-Barr virus glycoprotein 42 | Q1HVG2 | Fluorescence polarization binding assay, mP read-out | inhibition, % (tested at 21.74 µM) | 220,000 tested, 0.42% active | AID 1085; in the data active means inhibition above about 50%
Target sequence (Q1HVG2 whole entry, looked up): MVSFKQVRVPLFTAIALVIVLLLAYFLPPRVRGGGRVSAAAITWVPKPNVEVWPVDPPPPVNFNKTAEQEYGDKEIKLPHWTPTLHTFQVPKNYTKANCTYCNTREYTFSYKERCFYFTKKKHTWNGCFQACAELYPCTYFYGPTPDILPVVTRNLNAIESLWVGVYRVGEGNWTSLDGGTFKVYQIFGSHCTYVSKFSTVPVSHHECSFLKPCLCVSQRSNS
ZTA counter – blocks Epstein-Barr virus ZTA, an EBNA-1 counter-screen. P03206. ZTA-DNA binding, fluorescence polarization. inhibition, % at 11 µM. 320,000 tested, 0.15% active. AID 2234; in the data active means inhibition above about 33%
Target sequence (P03206 whole entry, looked up): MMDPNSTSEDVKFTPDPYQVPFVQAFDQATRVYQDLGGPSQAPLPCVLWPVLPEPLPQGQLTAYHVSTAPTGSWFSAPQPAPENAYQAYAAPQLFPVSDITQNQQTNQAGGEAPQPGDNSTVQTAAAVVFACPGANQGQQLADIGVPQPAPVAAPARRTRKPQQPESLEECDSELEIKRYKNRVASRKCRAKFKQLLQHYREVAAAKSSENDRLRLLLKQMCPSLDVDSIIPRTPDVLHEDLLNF
core dimer inh – HCV core protein dimerization inhibition. TR-FRET GST/Flag-core106 dimerization, 1536-well. inhibition, % at 5 µM. 300,000 tested, 0.33% active;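 active means inhibition above the mean of all tested compounds plus 3 SD, set per screening campaign, cut at about 45% in these data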
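Assay system: tagged HCV core106 pair (GST and Flag); medium: KF-containing HEPES buffer, pH 7.45, DTT, CHAPS, BSA; also added: Eu donor and XL665 acceptor anti-tag antibodies; dosing: 5 µM single dose; timing: compound-protein-antibody incubation 4 h at 22.5 °C; signal: TR-FRET 671 and 617 nm emission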
NS3 helicase cf – HCV NS3 helicase inhibition, confirmation assay | inhibition, % at 10.9 µM | shares compounds with HCV NS3 hel inh | NS3 helicase DNA unwinding, Cy5 molecular beacon fluorescence | AID 1943 | 1,600 tested, 31% active;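 active means inhibition above the mean of all tested compounds plus 3 SD, cutoff set per campaign, cut at about 36% in these data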
DNA FID counter – counter-screen for HCV NS3 helicase inhibitors: DNA intercalator displacement | shares compounds with HCV NS3 hel inh | DNA fluorescent intercalator displacement, fluorescence | inhibition, % at 7.9 µM | 1,600 tested, 4% active | AID 1945; in the data active means inhibition above about 37%;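 further: 0% = vehicle and 100% = reference compound; higher means more displacement of ethidium bromide from the DNA hairpin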
Starred values were filed as active, the others as inactive.

For Cc1cc(C)n(-c2ccc(Cl)c(C(=O)OCC(=O)N3CCCCC3C)n2)n1 (stereo unspecified) the results were EBNA-1 inhibitor 5.2, MEX-5 binding -1.7, ZTA counter 7.8 and core dimer inh 2.9.
Screening Cc1cccc(NC(=S)NC(=O)/C=C/c2ccco2)c1 returned EBNA-1 inhibitor -14.1, HCV NS3 hel inh 34.9, MEX-5 binding 4.0, EBV gp42 inh -2.9, ZTA counter -1.3 and core dimer inh 32.4.
For COc1ccc(N2CCN(C(=O)CN(c3ccccc3)S(=O)(=O)c3ccc(OC)cc3)CC2)cc1 the results were EBNA-1 inhibitor -10.4, HCV NS3 hel inh 39.9*, MEX-5 binding 1.4, EBV gp42 inh -2.9, ZTA counter 1.9, core dimer inh 7.7, NS3 helicase cf -14.9 and DNA FID counter -25.7.
Cc1c(CC(=O)NCC(=O)O)c(=O)oc2cc3occ(-c4ccccc4)c3cc12 was read as EBNA-1 inhibitor -1.9, HCV NS3 hel inh 38.0*, MEX-5 binding 0.3, ZTA counter -19.3, core dimer inh 3.3, NS3 helicase cf 51.0* and DNA FID counter -28.8.
CCC1CCCCN1CCCNC(=O)c1ccc2c(c1)N(Cc1ccc(F)cc1)C(=O)c1ccccc1S2=O (stereo unspecified) was read as EBNA-1 inhibitor -10.1, HCV NS3 hel inh -34.0, MEX-5 binding -1.2, ZTA counter 2.9 and core dimer inh -6.6.
Screening Cc1cc(C(=O)N/N=C/c2ccc(O)c(O)c2O)c(C)n1-c1ccccc1 returned HCV NS3 hel inh 45.5*, MEX-5 binding -4.6, EBV gp42 inh 0.6, NS3 helicase cf -13.7 and DNA FID counter 5.2.
`COc1cccc(OC)c1C(=O)Nc1cccc(-n2cnnn2)c1` gave EBNA-1 inhibitor -4.2, HCV NS3 hel inh 5.7, MEX-5 binding 0.9, ZTA counter -20.4 and core dimer inh -5.9.
O=C(NNC(=S)NC1CCCCC1)c1sc2ccccc2c1Cl was read as EBNA-1 inhibitor 12.2, HCV NS3 hel inh 48.0*, MEX-5 binding -0.8, EBV gp42 inh 4.7, ZTA counter 4.5, core dimer inh 11.2, NS3 helicase cf 45.6* and DNA FID counter -18.2.
Screening CC(C)C[C@H](NC(=O)NCc1ccc(F)cc1)C(=O)O returned EBNA-1 inhibitor 4.3, HCV NS3 hel inh -2.6, MEX-5 binding 0.7, EBV gp42 inh 1.5, ZTA counter 16.7 and core dimer inh -0.4.
Screening COC(=O)c1ccc(C2C(C(=O)c3cc4ccccc4o3)=C(O)C(=O)N2c2cc(C)on2)cc1 (stereo unspecified) returned EBNA-1 inhibitor -3.5, HCV NS3 hel inh 51.1*, MEX-5 binding 0.1, ZTA counter 11.3, core dimer inh 33.2, NS3 helicase cf 93.1* and DNA FID counter -29.0.
COc1ccccc1OCC(=O)N/N=C/C=C/c1ccc([N+](=O)[O-])o1 was read as EBNA-1 inhibitor 9.2, HCV NS3 hel inh 46.2*, MEX-5 binding 0.2, EBV gp42 inh -0.8, ZTA counter 16.6, core dimer inh 21.9, NS3 helicase cf 1.7 and DNA FID counter -1.3.
`CN(C)C(=S)Oc1ccccc1-c1ccccc1OC(=S)N(C)C` gave EBNA-1 inhibitor 5.6, HCV NS3 hel inh -0.1, MEX-5 binding 2.2, ZTA counter -28.6 and core dimer inh -6.4.
`CCOc1ccc(N2C(=O)CC(Sc3nc(CC(C)C)ccc3C#N)C2=O)cc1` (stereo unspecified) gave EBNA-1 inhibitor -10.1, HCV NS3 hel inh 39.4*, MEX-5 binding 0.4, EBV gp42 inh -7.0, ZTA counter 1.2, core dimer inh 22.9, NS3 helicase cf 64.8* and DNA FID counter -11.6.
`CCCCCCSc1ccc([C@@H]2[C@H]3C(=O)N(CC)C(=O)[C@H]3[C@]3(C(=O)OC)CCCN23)cc1` gave EBNA-1 inhibitor -1.4, ZTA counter 1.9 and core dimer inh 13.3.
Screening CC1=NN(c2ccc(C(=O)O)cc2)C(=O)/C1=C/c1ccc(-c2ccccc2F)o1 returned EBNA-1 inhibitor -1.3, HCV NS3 hel inh 39.2*, MEX-5 binding -0.4, ZTA counter -8.1, core dimer inh 9.3, NS3 helicase cf -7.4 and DNA FID counter 2.9.
For COc1ccc(C2C(C(C)=O)=C(C)N=c3s/c(=C\c4ccco4)c(=O)n32)c(OC)c1 (stereo unspecified) the results were EBNA-1 inhibitor -7.8, HCV NS3 hel inh 53.5*, MEX-5 binding 1.0, EBV gp42 inh -39.6, ZTA counter 0.8, core dimer inh 9.1, NS3 helicase cf -28.9 and DNA FID counter -9.7.
CC(=O)Nc1ccc(NC(=O)c2ccccc2CCc2ccccc2)cc1 was read as EBNA-1 inhibitor -6.4, HCV NS3 hel inh 13.0, MEX-5 binding 3.1, EBV gp42 inh 6.1, ZTA counter -18.6 and core dimer inh -3.3.
For COC(=O)CSc1ncccc1-c1nc2ccccc2[nH]1 the results were EBNA-1 inhibitor -2.5, HCV NS3 hel inh 0.6, MEX-5 binding 1.3, EBV gp42 inh -14.5, ZTA counter 10.6 and core dimer inh -1.2.
`Cc1ccc(C)c(OCCC(=O)Nc2cccc(S(=O)(=O)N3CCCCC3)c2)c1` gave ZTA counter 9.2.
For CC(=O)OCCCNc1cc(SCc2ccco2)c2nonc2c1[N+](=O)[O-] the results were EBNA-1 inhibitor 9.1, HCV NS3 hel inh 40.9*, MEX-5 binding -3.7, EBV gp42 inh -3.7, ZTA counter -25.4, core dimer inh 36.4, NS3 helicase cf 31.3 and DNA FID counter 27.4.
`O=C(NC1CC1)c1cc(-c2ccco2)nc2ccccc12` gave HCV NS3 hel inh 41.3*, MEX-5 binding -0.1, EBV gp42 inh 83.6*, NS3 helicase cf 34.4 and DNA FID counter 5.7.
CC1=NN(C(N)=S)C(=O)C1N=Nc1ccc(Br)cc1 (stereo unspecified) was read as HCV NS3 hel inh 40.6*, MEX-5 binding 0.4, NS3 helicase cf -10.0 and DNA FID counter 10.9.
`COc1cc(/C=N/Nc2ccc(Cl)c(C(=O)O)c2)ccc1OCC(=O)N1C(C)CCCC1C` (stereo unspecified) gave EBNA-1 inhibitor 0.3, HCV NS3 hel inh 45.2*, MEX-5 binding -1.3, EBV gp42 inh -1.1, ZTA counter -0.7, core dimer inh 9.3, NS3 helicase cf 69.8* and DNA FID counter -9.1.
c1ccc(-c2nnc(-c3ccccn3)c(-c3ccccn3)n2)nc1 was read as EBNA-1 inhibitor -4.4, HCV NS3 hel inh -7.3, MEX-5 binding -7.2, EBV gp42 inh -1.5, ZTA counter -12.5 and core dimer inh 0.8.
